Structures are written as SMILES. Read-outs that look alike come from different tables or passages of the source.

Data set [1] has as its target T1, ABCG2 (Homo sapiens, UniProt Q9UNQ0).
T1 sequence (Q9UNQ0 1-655): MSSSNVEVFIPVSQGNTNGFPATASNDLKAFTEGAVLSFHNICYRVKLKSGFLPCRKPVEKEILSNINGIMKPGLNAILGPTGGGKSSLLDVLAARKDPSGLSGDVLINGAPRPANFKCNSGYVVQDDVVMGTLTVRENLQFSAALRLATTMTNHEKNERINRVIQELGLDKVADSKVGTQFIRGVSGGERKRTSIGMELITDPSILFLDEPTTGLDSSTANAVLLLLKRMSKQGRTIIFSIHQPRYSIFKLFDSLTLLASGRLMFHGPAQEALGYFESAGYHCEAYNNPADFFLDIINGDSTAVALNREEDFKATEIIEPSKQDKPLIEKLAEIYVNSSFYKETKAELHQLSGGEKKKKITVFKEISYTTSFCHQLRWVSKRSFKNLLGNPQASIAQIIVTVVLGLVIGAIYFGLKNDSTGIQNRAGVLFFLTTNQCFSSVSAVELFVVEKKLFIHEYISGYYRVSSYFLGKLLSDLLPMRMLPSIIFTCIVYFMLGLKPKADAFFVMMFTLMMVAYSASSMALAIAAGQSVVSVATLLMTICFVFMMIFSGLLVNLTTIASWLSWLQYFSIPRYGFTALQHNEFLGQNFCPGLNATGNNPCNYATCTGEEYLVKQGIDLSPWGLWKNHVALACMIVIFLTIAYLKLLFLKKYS
It is filed as cell-based. Conditions: for class: ranked by apparent affinity and maximal extent of inhibition; for ABCG2 inhibition (in words): at 2 and 10 µM.

For data set [2], the system named is HEK293-ABCG2 and HEK293-pcDNA3.1 cells. The experiment in a line: Cytotoxicity, MTT colorimetric assay, 72 h. It counts as cell-based, human. The note with it: for IG50 (cytotoxicity, µM): concentration producing 50% inhibition of cell growth, MTT, 72 h. The gist of the method: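 HEK293-ABCG2 and empty-vector HEK293-pcDNA3.1 cells (DMEM high glucose, 10% FBS, 0.75 mg/mL G418) seeded at 1 × 10^4 cells/well, attached 24 h at 37 °C, 5% CO2. Exposed 72 h to various concentrations of test compound (DMSO stock diluted in medium). MTT (5 mg/mL solution) added for 4 h, formazan dissolved in DMSO, A570 read. Triplicates; viability relative to 0.1% DMSO control (100%).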
(In general: Tetrazolium assays rely on reduction of a dye to a coloured formazan, in cell work by metabolically active cells.)

On to `COc1cccc(OC)c1C(=O)/C=C/c1ccccc1` [Compound 1], for which, in data set [1] (Table 1), the class is reported as 3. The same measure, in the same setting: for `COc1ccccc1/C=C/C(=O)c1c(OC)cccc1OC` [Compound 2] the value was 3; for `COc1cccc(/C=C/C(=O)c2c(OC)cccc2OC)c1` [Compound 3], 3; for `COc1cccc(OC)c1/C=C/C(=O)c1c(OC)cccc1OC` [Compound 4], 3. Regarding `COc1cc(OC)c(/C=C/C(=O)c2c(OC)cccc2OC)c(OC)c1` [Compound 5], the class in data set [1] (Table 1) is 3. As to `COc1ccc(/C=C/C(=O)c2c(OC)cccc2OC)c(OC)c1OC` [Compound 6], the class in data set [1] (Table 1) came out at 3. Also, the “ABCG2 inhibition (in words)” value in data set [1] was “no inhibition at all”.

As for `COc1cc(OC)c(OC)cc1/C=C/C(=O)c1c(OC)cccc1OC` [Compound 7], the class in data set [1] (Table 1) is recorded as 3.

For the molecule `COc1cc(/C=C/C(=O)c2c(OC)cccc2OC)cc(OC)c1OC` [Compound 8], the class in data set [1] (Table 1) is on record as 3. Besides, the “ABCG2 inhibition (in words)” value in data set [1] is on record as “low inhibition”. For the molecule `CCOc1cccc(OCC)c1C(=O)/C=C/c1c(OC)cc(OC)cc1OC` [Compound 9], the class in data set [1] (Table 1) was 3.

`CCOc1cccc(OCC)c1C(=O)/C=C/c1c(OC)cccc1OC` [Compound 10]: in data set [1] (Table 1), the class worked out at 3. For the same molecule, the “ABCG2 inhibition (in words)” value in data set [1] is “especially low, if any, inhibition”. Turning to `CCOc1cccc(OCC)c1C(=O)/C=C/c1ccc(OC)cc1OC` [Compound 11], in data set [1] (Table 1), the class is listed as 3. The same measure, in the same setting: for `COc1ccc(/C=C/C(=O)c2ccc(OC)cc2OC)c(OC)c1` [Compound 12] the value was 2 (Class 2 comprised high-affinity inhibitors producing an incomplete maximal inhibition (limited to 50–75%)); for `COc1cc(OC)c(/C=C/C(=O)c2c(OC)cc(OC)cc2OC)c(OC)c1` [Compound 13], 3; for `COc1ccc(/C=C/C(=O)c2c(OC)cc(OC)cc2OC)c(OC)c1` [Compound 14], 3.

In the case of `COc1cc(OC)c(C(=O)/C=C/c2c(OC)cccc2OC)c(OC)c1` [Compound 15], the class in data set [1] (Table 1) worked out at 3. The “ABCG2 inhibition (in words)” value in data set [1] was “especially low, if any, inhibition”. In the case of `CCOc1cc(OCC)c(/C=C/C(=O)c2c(OCC)cc(OCC)cc2OCC)c(OCC)c1` [Compound 16], the class in data set [1] (Table 1) was 2 (Class 2 comprised high-affinity inhibitors producing an incomplete maximal inhibition (limited to 50–75%)). For `COc1cccc(OC)c1/C=C/C(=O)c1ccccc1` [Compound 17], the class in data set [1] (Table 1) is 3. Moreover, in data set [1], the “ABCG2 inhibition (in words)” value is “especially low, if any, inhibition”.

Take `COc1cc(/C=C/C(=O)c2ccc(OC)cc2O)cc(OC)c1` [Compound 18]: the class in data set [1] (Table 1) was 2 (Class 2 comprised high-affinity inhibitors producing an incomplete maximal inhibition (limited to 50–75%)). `COc1ccc(C(=O)/C=C/c2ccc(OC)c(OC)c2)c(O)c1` [Compound 20]: the class in data set [1] (Table 1) was 2 (Class 2 comprised high-affinity inhibitors producing an incomplete maximal inhibition (limited to 50–75%)). Still for that read-out and setting: for `COc1ccc(C(=O)/C=C/c2cc(OC)ccc2OC)c(O)c1` [Compound 23] the value was 2 (Class 2 comprised high-affinity inhibitors producing an incomplete maximal inhibition (limited to 50–75%)); for `COc1ccc(C(=O)/C=C/c2c(OC)cccc2OC)c(O)c1` [Compound 25], 2 (Class 2 comprised high-affinity inhibitors producing an incomplete maximal inhibition (limited to 50–75%)); for `COc1ccc(C(=O)/C=C/c2ccc(OC)cc2OC)c(O)c1` [Compound 26], 2 (Class 2 comprised high-affinity inhibitors producing an incomplete maximal inhibition (limited to 50–75%)).

As to `COc1cc(O)c(C(=O)/C=C/c2c(OC)cccc2OC)c(OC)c1` [Compound 27], the class in data set [1] (Table 1) is 1 (Class 1 included high-affinity inhibitors (IC50 < 1 µM) producing a complete inhibition at both 2 and 10 µM). On to `COc1cc(/C=C/C(=O)c2c(O)cc(OC)cc2OC)cc(OC)c1` [Compound 28], for which the “IG50 (cytotoxicity, µM)” value in data set [2] is 6.0 ± 0.4 µM. Further, the class in data set [1] (Table 1) was 1 (Class 1 included high-affinity inhibitors (IC50 < 1 µM) producing a complete inhibition at both 2 and 10 µM). As to `COc1cc(O)c(C(=O)/C=C/c2ccccc2)c(OC)c1` [Compound 29], in data set [1] (Table 1), the class is on record as 2 (Class 2 comprised high-affinity inhibitors producing an incomplete maximal inhibition (limited to 50–75%)). Still for that read-out and setting: next, `COc1cc(O)c(C(=O)/C=C/c2ccccc2OC)c(OC)c1` [Compound 30]: 3. As to `COc1cccc(/C=C/C(=O)c2c(O)cc(OC)cc2OC)c1` [Compound 31], the “IG50 (cytotoxicity, µM)” value in data set [2] turned out to be 10.0 ± 2.1 µM. For the same molecule, the class in data set [1] (Table 1) was 1 (Class 1 included high-affinity inhibitors (IC50 < 1 µM) producing a complete inhibition at both 2 and 10 µM).

Turning to `COc1cc(OC)c(/C=C/C(=O)c2c(O)cc(OC)cc2OC)c(OC)c1` [Compound 32], the class in data set [1] (Table 1) came out at 3. Consider `COc1cc(O)c(C(=O)/C=C/c2cc(OC)c(OC)c(OC)c2)c(OC)c1` [Compound 33], for which the class in data set [1] (Table 1) is 2 (Class 2 comprised high-affinity inhibitors producing an incomplete maximal inhibition (limited to 50–75%)). Regarding `COc1cc(O)c(C(=O)/C=C/c2ccc(OC)c(OC)c2OC)c(OC)c1` [Compound 34], the class in data set [1] (Table 1) is recorded as 3. Take `COc1ccc(/C=C/C(=O)c2cn(C)c3ccccc23)c(OC)c1` [Compound 35]: the class in data set [1] (Table 2) is recorded as 3. The same measure, in the same setting: next, `COc1cc(/C=C/C(=O)c2cn(C)c3ccccc23)cc(OC)c1OC` [Compound 36]: 3.

`COc1cc(OC)c(/C=C/C(=O)c2cn(C)c3ccccc23)c(OC)c1` [Compound 37]: the “IG50 (cytotoxicity, µM)” value in data set [2] is listed as 4.0 ± 0.2 µM. For the same molecule, the class in data set [1] (Table 2) is 1 (Class 1 included high-affinity inhibitors (IC50 < 1 µM) producing a complete inhibition at both 2 and 10 µM). `COc1cccc(OC)c1/C=C/C(=O)c1cn(C)c2ccccc12` [Compound 38]: the class in data set [1] (Table 2) was 1 (Class 1 included high-affinity inhibitors (IC50 < 1 µM) producing a complete inhibition at both 2 and 10 µM). `COc1cc(OC)c(/C=C/C(=O)c2cn(C)c3ccc(OC)cc23)c(OC)c1` [Compound 39]: in data set [2], the “fold lower IG50 than compounds 27 and 38” value was found to be 50 fold; the “IG50 (cytotoxicity, µM)” value turned out to be 1.0 ± 0.1 µM. For the same molecule, the class in data set [1] (Table 2) is 1 (Class 1 included high-affinity inhibitors (IC50 < 1 µM) producing a complete inhibition at both 2 and 10 µM). `COc1ccc(C(=O)/C=C/c2cn(C)c3ccccc23)c(OC)c1` [Compound 40]: the class in data set [1] (Table 2) is recorded as 3. As for `COc1cc(OC)c(C(=O)/C=C/c2cn(C)c3ccccc23)c(OC)c1` [Compound 42], the class in data set [1] (Table 2) was determined as 3. The “ABCG2 inhibition (in words)” value in data set [1] was “especially low, if any, inhibition”.

Consider `COc1cccc(OC)c1C(=O)/C=C/c1cn(C)c2ccccc12` [Compound 43], for which the class in data set [1] (Table 2) is recorded as 3. In data set [1], the “ABCG2 inhibition (in words)” value is “especially low, if any, inhibition”.

Take `Cn1cc(/C=C/C(=O)c2cn(C)c3ccccc23)c2ccccc21` [Compound 44, 1,3-diindolylpropenone]: in data set [1] (Table 2), the class was determined as 3.
